pIC50: −log10 of the molar value. Activity calls are given as the source filed them. The calls are words filed in the database; no cut-off is given here.
Tests used:
[1] = molecular target: T1, Cyclin-dependent kinase 8 (Homo sapiens, UniProt P49336); assay: Inhibition of CDK8 (unknown origin)
[2] = molecular target: T2, Protein cereblon/Cyclin-dependent kinase 8 (Homo sapiens) (UniProt P49336+Q96SW2); assay: Induction of CRBN-mediated CDK8 degradation in human Jurkat cells at 0.1 to 1 uM measured after 6 to 24 hrs by immunoblot analysis; assay type: cell-based
Procedure, shortened: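 Jurkat cells were treated with compound at 0.1 or 1 μM. Lysates were collected at 6 and 24 h, and CDK8 protein levels were assessed by immunoblot.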

[3] = molecular target: T2, Protein cereblon/Cyclin-dependent kinase 8 (Homo sapiens); assay: Induction of CRBN-mediated CDK8 degradation in human Jurkat cells at 0.1 to 10 uM measured after 24 hrs by immunoblot analysis; assay type: cell-based
Procedure, shortened: (§1)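 Jurkat cells incubated with increasing concentrations (up to 20 μM in the widest series) for 24 h; lysate CDK8 levels read by immunoblot.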

[4] = molecular target: T2, Protein cereblon/Cyclin-dependent kinase 8 (Homo sapiens); assay: Induction of CRBN-mediated CDK8 degradation in human Jurkat cells up to 10 uM measured after 24 hrs by immunoblot analysis; assay type: cell-based; procedure, shortened: as §1
[5] = molecular target: Protein cereblon/Cyclin-dependent kinase 19 (Homo sapiens) (UniProt Q9BWU1+Q96SW2); assay: Induction of CRBN-mediated CDK19 degradation in wild-type human Jurkat cells up to 20 uM measured after 24 hrs by immunoblot analysis; assay type: cell-based
Procedure, shortened: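 Jurkat cells treated for 24 h; CDK19 protein in cell lysates assessed by immunoblot.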

[6] = molecular target: T2, Protein cereblon/Cyclin-dependent kinase 8 (Homo sapiens); assay: Induction of CRBN-mediated CDK8 degradation in wild-type human MOLT4 cells at 5 uM measured after 24 hrs by immunoblot analysis
Procedure, shortened: (§2)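 Wild-type Molt4 cells and Molt4 cells with CRISPR/Cas9 deletion of CRBN were treated with increasing concentrations for 24 h; CDK8 in lysates detected by immunoblot.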

[7] = molecular target: T2, Protein cereblon/Cyclin-dependent kinase 8 (Homo sapiens); assay: Induction of CRBN-mediated CDK8 degradation in human Jurkat cells at 1 uM measured after 6 hrs in presence of lenalidomide by immunoblot analysis; assay type: cell-based
Procedure, shortened: (§3)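 Rescue design: Jurkat cells pretreated with bortezomib (10 μM), MLN4924, lenalidomide in excess, or an excess of a CDK8-binding analogue unable to bind CRBN, then exposed to the degrader; CDK8 levels assessed by immunoblot.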

[8] = molecular target: Cyclin-dependent kinase 19 (Homo sapiens, UniProt Q9BWU1); assay: Induction of CDK19 degradation in human Jurkat cells up to 20 uM measured after 24 hrs by immunoblot analysis
[9] = molecular target: T2, Protein cereblon/Cyclin-dependent kinase 8 (Homo sapiens); assay: Induction of CRBN-mediated CDK8 degradation in human Jurkat cells at 1 uM measured after 6 to 24 hrs by immunoblot analysis; assay type: cell-based
Procedure, shortened: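 Jurkat cells given 0.1 or 1 μM; lysates collected at 6 and 24 h and probed for CDK8 by immunoblot.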

[10] = system: Jurkat; assay: Effect on CDK8 mRNA levels in human Jurkat cells at 1 uM after 24 hrs by qPCR analysis; assay type: functional, cell-based
Procedure, shortened: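 Jurkat cells exposed to 1 μM or vehicle for 24 h; Cdk8 mRNA quantified by qPCR with two separate Cdk8 primer sets, normalized to Actin.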

[11] = molecular target: T2, Protein cereblon/Cyclin-dependent kinase 8 (Homo sapiens); assay: Induction of CRBN-mediated CDK8 degradation in human Jurkat cells at 1 uM measured after 6 hrs in presence of proteasome inhibitor bortezomib by immunoblot analysis; assay type: cell-based; procedure, shortened: as §3
[12] = molecular target: T1, Cyclin-dependent kinase 8; assay: Induction of CDK8 degradation in human MOLT4 cells harboring CRBN deletion mutant at 0.1 to 5 uM measured after 24 hrs by immunoblot analysis; assay type: cell-based; procedure, shortened: as §2
[13] = molecular target: T2, Protein cereblon/Cyclin-dependent kinase 8 (Homo sapiens); assay: Induction of CRBN-mediated CDK8 degradation in human Jurkat cells at 1 uM measured after 6 hrs in presence of N-((3S,17S)-17-(isoquinolin-7-yl)-10,13-dimethylhexadecahydro-1H-cyclopenta[a]phenanthren-3-yl)-Nmethyl-1-((2-(1-methyl-2,6-dioxopiperidin-3-yl)-1,3-dioxoisoindolin-4-yl)amino)-3,6,9,12-tetraoxapentadecan-15-amide by immunoblot analysis; assay type: cell-based; procedure, shortened: as §3
[14] = molecular target: T2, Protein cereblon/Cyclin-dependent kinase 8 (Homo sapiens); assay: Induction of CRBN-mediated CDK8 degradation in wild-type human Jurkat cells at 20 uM measured after 24 hrs by immunoblot analysis; assay type: cell-based; procedure, shortened: as §1
[15] = molecular target: T2, Protein cereblon/Cyclin-dependent kinase 8 (Homo sapiens); assay: Induction of CRBN-mediated CDK8 degradation in human Jurkat cells at 1 uM measured after 6 hrs in presence of neddylation inhibitor MLN4924 by immunoblot analysis; assay type: cell-based; procedure, shortened: as §3
[16] = molecular target: T2, Protein cereblon/Cyclin-dependent kinase 8 (Homo sapiens); assay: Induction of CRBN-mediated CDK8 degradation in wild-type human Jurkat cells at 1 to 10 uM measured after 24 hrs by immunoblot analysis; assay type: cell-based; procedure, shortened: as §1
[17] = molecular target: T1, Cyclin-dependent kinase 8; assay: Inhibition of CDK8 in human HepG2 cells assessed as reduction in IFNgamma-induced STAT1 phosphorylation at S727 measured after 18 hrs by Western blot analysis; assay type: cell-based

T2 sequence (P49336 whole entry, looked up): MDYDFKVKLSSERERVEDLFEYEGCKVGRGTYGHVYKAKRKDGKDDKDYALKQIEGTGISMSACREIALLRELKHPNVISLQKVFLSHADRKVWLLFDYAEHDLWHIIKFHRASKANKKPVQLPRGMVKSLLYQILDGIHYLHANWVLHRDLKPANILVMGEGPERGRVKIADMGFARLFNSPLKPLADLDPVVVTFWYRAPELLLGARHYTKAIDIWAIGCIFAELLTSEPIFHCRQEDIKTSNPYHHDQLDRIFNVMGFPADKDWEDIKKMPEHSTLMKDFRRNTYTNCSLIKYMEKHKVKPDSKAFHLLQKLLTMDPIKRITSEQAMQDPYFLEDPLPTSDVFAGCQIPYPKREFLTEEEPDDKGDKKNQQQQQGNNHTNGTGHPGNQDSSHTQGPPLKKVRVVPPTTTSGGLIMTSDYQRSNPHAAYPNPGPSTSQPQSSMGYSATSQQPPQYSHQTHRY
T2 sequence (Q96SW2 whole entry, looked up): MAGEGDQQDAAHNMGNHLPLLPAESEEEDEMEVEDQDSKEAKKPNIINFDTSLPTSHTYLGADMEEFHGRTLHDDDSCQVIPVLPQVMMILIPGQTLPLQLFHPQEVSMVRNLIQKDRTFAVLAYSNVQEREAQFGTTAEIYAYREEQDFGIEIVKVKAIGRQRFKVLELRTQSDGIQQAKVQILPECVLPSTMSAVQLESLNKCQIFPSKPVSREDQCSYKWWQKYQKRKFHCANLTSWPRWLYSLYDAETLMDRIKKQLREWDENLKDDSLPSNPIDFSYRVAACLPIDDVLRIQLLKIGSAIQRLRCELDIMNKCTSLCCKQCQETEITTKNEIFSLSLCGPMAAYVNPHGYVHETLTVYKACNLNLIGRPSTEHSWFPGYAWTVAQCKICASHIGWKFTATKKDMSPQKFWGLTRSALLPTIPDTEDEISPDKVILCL
T1 sequence (P49336 whole entry): as the sequence (P49336 whole entry, looked up) above
Protein cereblon/Cyclin-dependent kinase 19 (Homo sapiens), sequence (Q96SW2 whole entry, looked up): as the sequence (Q96SW2 whole entry, looked up) above
Protein cereblon/Cyclin-dependent kinase 19 (Homo sapiens), sequence (Q9BWU1 whole entry, looked up): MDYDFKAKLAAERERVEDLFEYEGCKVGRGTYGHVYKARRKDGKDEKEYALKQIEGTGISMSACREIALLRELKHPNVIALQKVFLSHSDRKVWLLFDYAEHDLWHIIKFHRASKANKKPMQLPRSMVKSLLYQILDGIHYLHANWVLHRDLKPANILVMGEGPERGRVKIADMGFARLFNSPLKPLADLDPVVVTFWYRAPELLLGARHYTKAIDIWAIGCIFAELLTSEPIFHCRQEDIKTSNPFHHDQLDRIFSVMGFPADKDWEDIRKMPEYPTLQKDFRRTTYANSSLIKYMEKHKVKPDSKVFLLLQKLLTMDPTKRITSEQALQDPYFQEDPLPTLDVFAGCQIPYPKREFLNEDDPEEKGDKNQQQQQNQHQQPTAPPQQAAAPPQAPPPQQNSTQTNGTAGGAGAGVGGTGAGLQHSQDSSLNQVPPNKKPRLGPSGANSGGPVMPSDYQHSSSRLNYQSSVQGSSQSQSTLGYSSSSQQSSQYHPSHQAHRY
Cyclin-dependent kinase 19, sequence (Q9BWU1 whole entry): as the sequence (Q9BWU1 whole entry, looked up) above

Compound	pIC50 [1]	also measured
C[C@]12CC[C@H](O)CC1=CC[C@@H]1[C@@H]2CC[C@]2(C)C(c3ccc4c(N)n[nH]c4c3)=CC[C@@H]12	5.82	
C[C@]12CC[C@H]3[C@@H](CC=C4C[C@@H](O)CC[C@@]43C)[C@@H]1CC[C@@H]2c1ccc2cnncc2c1	< 5.00	
C[C@]12CC[C@H]3[C@@H](CC=C4C[C@@H](O)CC[C@@]43C)[C@@H]1CC[C@@H]2c1ccc2c(N)n[nH]c2c1	6.17	
CC(=O)N(C)[C@H]1CC[C@@]2(C)[C@@H](CC[C@@H]3[C@@H]2CC[C@]2(C)[C@@H](c4ccc5ccncc5c4)CC[C@@H]32)C1	7.47	
CN(CCCCCOCCOCCNc1cccc2c1C(=O)N(C1CCC(=O)NC1=O)C2=O)[C@H]1CC[C@@]2(C)[C@@H](CC[C@@H]3[C@@H]2CC[C@]2(C)[C@@H](c4ccc5ccncc5c4)CC[C@@H]32)C1 (stereo partly specified)		Activity [2]: inactive
CN(C(=O)CCOCCOCCNc1cccc2c1C(=O)N(C1CCC(=O)NC1=O)C2=O)[C@H]1CC[C@@]2(C)[C@@H](CC[C@@H]3[C@@H]2CC[C@]2(C)[C@@H](c4ccc5ccncc5c4)CC[C@@H]32)C1 (stereo partly specified)	6.72	Activity [3]: inactive
C[C@]12CC[C@H](O)CC1=CC[C@@H]1[C@@H]2CC[C@]2(C)C(c3ccc4cnccc4c3)=CC[C@@H]12	5.08	
C[C@]12CC[C@H](N3CCOCC3)C[C@@H]1CC[C@@H]1[C@@H]2CC[C@]2(C)[C@@H](c3ccc4ccncc4c3)CC[C@@H]12	6.92	
C[C@]12CC[C@H]3[C@@H](CC=C4C[C@@H](O)CC[C@@]43C)[C@@H]1CC[C@@H]2c1ccc2cn[nH]c2c1	< 5.00	
CN[C@H]1CC[C@@]2(C)[C@@H](CC[C@@H]3[C@@H]2CC[C@]2(C)[C@@H](c4ccc5ccncc5c4)CC[C@@H]32)C1	5.88	
CN(C)[C@H]1CC[C@@]2(C)[C@@H](CC[C@@H]3[C@@H]2CC[C@]2(C)[C@@H](c4ccc5ccncc5c4)CC[C@@H]32)C1	7.62	
C[C@]12CC[C@H](O)C[C@@H]1CC[C@@H]1[C@@H]2CC[C@]2(C)C(c3ccc4ccncc4c3)=CC[C@@H]12	6.00	
CN1C(=O)CCC(N2C(=O)c3cccc(NCCOCCOCCOCCOCCC(=O)N(C)[C@H]4CC[C@@]5(C)[C@@H](CC[C@@H]6[C@@H]5CC[C@]5(C)[C@@H](c7ccc8ccncc8c7)CC[C@@H]65)C4)c3C2=O)C1=O (stereo partly specified)	6.35	Activity [4]: inactive
C[C@]12CC[C@H]3[C@@H](CC=C4C[C@@H](O)CC[C@@]43C)[C@@H]1CC[C@@H]2c1ccc2cnccc2c1	5.22	
C[C@]12CC[C@H](O)CC1=CC[C@@H]1[C@@H]2CC[C@]2(C)C(c3ccc4[nH]ncc4c3)=CC[C@@H]12	< 5.00	
C[C@]12CC[C@H](O)CC1=CC[C@@H]1[C@@H]2CC[C@]2(C)C(c3ccc4ccncc4c3)=CC[C@@H]12	6.79	
C[C@]12CC[C@H](n3ccnn3)C[C@@H]1CC[C@@H]1[C@@H]2CC[C@]2(C)[C@@H](c3ccc4ccncc4c3)CC[C@@H]12	7.62	
CN(C(=O)CCOCCOCCOCCOCCNc1cccc2c1C(=O)N(C1CCC(=O)NC1=O)C2=O)[C@H]1CC[C@@]2(C)[C@@H](CC[C@@H]3[C@@H]2CC[C@]2(C)[C@@H](c4ccc5ccncc5c4)CC[C@@H]32)C1 (stereo partly specified)	6.80	Activity [5]: inactive; Activity [6]: Active; Activity [7]: inactive; Activity [8]: inactive; Activity [9]: Active; Activity [10]: inactive; Activity [11]: inactive; Activity [12]: inactive; Activity [13]: inactive; Activity [14]: inactive; Activity [15]: inactive; Activity [16]: Active
C[C@]12CC[C@H]3[C@@H](CC=C4C[C@@H](O)CC[C@@]43C)[C@@H]1CC[C@@H]2c1ccc2[nH]ncc2c1	< 5.00	
C[C@]12CC[C@H]3[C@@H](CC=C4C[C@@H](O)CC[C@@]43C)[C@@H]1CC[C@@H]2c1ccc2ccncc2c1	7.32	
CN(C)[C@H]1C[C@@]23CC[C@@]4(O2)C(=CC[C@]2(C)C(c5ccc6ccncc6c5)=CCC24)C=C3[C@@H](O)[C@@H]1O (stereo partly specified)		inhibition [17]: Dose-dependent effect
C[C@]12CC[C@H]3[C@@H](CC=C4C[C@@H](O)CC[C@@]43C)[C@@H]1CC[C@@H]2c1ccc2nc(N)ncc2c1	6.97	
C[C@]12CC[C@H](O)C[C@@H]1CC[C@@H]1[C@@H]2CC[C@]2(C)[C@@H](c3ccc4ccncc4c3)CC[C@@H]12	6.68	
C[C@]12CC[C@H](O)CC1=CC[C@@H]1[C@@H]2CC[C@]2(C)C(c3ccc4cn[nH]c4c3)=CC[C@@H]12	< 5.00	
C[C@]12CC[C@H](O)CC1=CC[C@@H]1[C@@H]2CC[C@]2(C)C(c3ccc4cnncc4c3)=CC[C@@H]12	< 5.00	
CN(C)[C@@H]1CC[C@@]2(C)[C@@H](CC[C@@H]3[C@@H]2CC[C@]2(C)[C@@H](c4ccc5ccncc5c4)CC[C@@H]32)C1	7.19	
C[C@]12CC[C@H](O)CC1=CC[C@@H]1[C@@H]2CC[C@]2(C)C(c3ccc4nc(N)ncc4c3)=CC[C@@H]12	5.64	

Source: ChEMBL document CHEMBL4145630, “Development of Highly Potent and Selective Steroidal Inhibitors and Degraders of CDK8” (ACS Med Chem Lett, 2018)
